Consider four compounds from ChEMBL document CHEMBL1147227, “Annularins A-H: new polyketide metabolites from the freshwater aquatic fungus Annulatascus triseptatus” (2003).

One assay concerns Bacillus subtilis. The assay is described as follows: Antibacterial activity against Bacillus subtilis ATCC 6051 at 200 ug/disk by standard disk assay. The note with it: read-out: IZ. The class given is functional. Summed up: (§1)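 Paper-disk diffusion assay with 200 µg of test material loaded per disk. Activity was read as the zone of inhibition, recorded in mm.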
Another assay relates to Candida albicans. The assay is described as follows: Antifungal activity against Candida albicans ATCC 90029 at 200 ug/disk by standard disk assay. In kind it is functional, organism-based.
For another assay, the system named is Staphylococcus aureus. Description: Antibacterial activity against Staphylococcus aureus ATCC 29213 at 200 ug/disk by standard disk assay. The note with it: read-out: IZ. The class given is functional. The method in brief:
as §1

In the next assay the test system is Aspergillus flavus. The assay is described as follows: Antifungal activity against Aspergillus flavus NRRL 6541 at 200 ug/disk by standard disk assay. In kind it is functional, organism-based.

Activity calls are given as the source filed them. The calls are words filed in the database; no cut-off is given here.

On to `CCC1OC(=O)c2c(OC)cc(=O)oc21` (stereo not drawn) [ANNULARIN F], for which, in the assay with Bacillus subtilis, the zone of inhibition at 200 µg/disc was 8 mm. For the same compound, in the assay on Candida albicans, the result was inactive.
In the case of `CC[C@H](O)c1oc(=O)cc(OC)c1CO`, the zone of inhibition at 200 µg/disc in the assay with Staphylococcus aureus was 14 mm; with Bacillus subtilis it was 8 mm. In the assay on Candida albicans, the outcome was inactive.
As to `CCCc1oc(=O)cc(OC)c1CO`, the zone of inhibition at 200 µg/disc in the assay on Bacillus subtilis came to 8 mm. Also, the outcome in the assay with Candida albicans was inactive.
In the case of `CCCc1oc(=O)cc(OC)c1C`, the result in the assay on Aspergillus flavus was inactive.
